The list is not random: actives were taken first. Their share in the collection is about 1.7%.
MEX-5 binding: MEX-5 zinc finger RNA-binding disruptors – biochemical, C. elegans, fluorescence polarization, MLPCN library, primary screen. 300,000 tested, 0.38% active. Zinc finger protein mex-5 (Caenorhabditis elegans), Q9XUB2. MEX-5/FITC-TCR2 RNA binding; hits give low values. activity score (negative = inhibition of binding), % at 10 µM;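 active means inhibition past about -25% in most replicates, and total fluorescence under double the plate's negative control median, limit read from the data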;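 further: 0% = DMSO and -100% = 5 µM competing unlabeled TCR2 RNA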
Target sequence (Q9XUB2 whole entry, looked up): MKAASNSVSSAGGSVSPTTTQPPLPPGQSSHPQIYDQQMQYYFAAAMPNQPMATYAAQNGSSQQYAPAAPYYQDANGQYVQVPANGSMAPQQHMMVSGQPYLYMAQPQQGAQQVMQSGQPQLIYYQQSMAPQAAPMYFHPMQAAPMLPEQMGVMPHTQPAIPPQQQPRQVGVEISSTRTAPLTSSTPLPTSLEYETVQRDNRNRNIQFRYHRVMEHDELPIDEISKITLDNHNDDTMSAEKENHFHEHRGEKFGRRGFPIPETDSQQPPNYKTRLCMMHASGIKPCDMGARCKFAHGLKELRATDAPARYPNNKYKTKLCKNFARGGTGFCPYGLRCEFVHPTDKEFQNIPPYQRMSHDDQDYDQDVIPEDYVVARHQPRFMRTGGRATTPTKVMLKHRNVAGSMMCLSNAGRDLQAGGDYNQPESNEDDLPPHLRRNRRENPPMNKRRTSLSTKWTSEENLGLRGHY
NS3 helicase inh: inhibitors of HCV NS3 helicase, primary screen, biochemical, Cy5 molecular beacon fluorescence; 290,000 tested, 0.56% active; NS3 helicase DNA unwinding; AID 1800, 2009; Hepatitis C virus NS3 helicase; inhibition, % at 10.9 µM;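 active means inhibition above the mean of all tested compounds plus 3 SD, set per campaign, cut at about 35% in these data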;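 further: 0% = DMSO wells and 100% = thioflavine S control wells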
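Assay system: hepatitis C virus NS3 helicase domain fragment enzyme. Also added: annealed dual-labelled DNA beacon duplex, ATP-started. Timing: 1 h reaction at 25 °C, ATP-initiated. Technique: Cy5 fluorescence at 0 and 60 min, beacon hairpin quenching. Evaluation: % inhibition of unwinding. Replication: one well per compound.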
core dimer inh: inhibitors of HCV core protein dimerization, primary screen, biochemical, TR-FRET, high-throughput | TR-FRET GST/Flag-core106 dimerization, 1536-well | inhibition, % at 5 µM | 300,000 tested, 0.33% active;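 active means inhibition above the mean of all tested compounds plus 3 SD, set per screening campaign, cut at about 45% in these data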
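System – GST-tagged and Flag-tagged HCV core protein residues 1-106 · Repeats – one well for each compound · Technique – TR-FRET 671 and 617 nm emission · Doses – one concentration, 5 µM, in 0.5% DMSO · Times – 4 h, 22.5 °C incubation · Also added – Eu donor and XL665 acceptor anti-tag antibodies · Measure – percent inhibition of core106 dimerization signal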
ZTA DNA inh: blocks Epstein-Barr virus ZTA, an EBNA-1 counter-screen | inhibition, % at 11 µM | P03206 | 320,000 tested, 0.15% active | ZTA-DNA binding, fluorescence polarization; in the data active means inhibition above about 33%
EBNA-1 inhibitor: EBNA-1 DNA-binding inhibitors, primary screen, biochemical, fluorescence polarization; inhibition, % at 14.8 µM; AID 1950, 2009; 300,000 tested, 0.34% active; in the data active means inhibition above about 28%
EBV gp42 inh: Epstein-Barr virus gp42 inhibitors, primary screen, biochemical, uHTS, fluorescence polarization. Fluorescence polarization binding assay, mP read-out. inhibition, % (tested at 21.74 µM). 220,000 tested, 0.42% active; in the data active means inhibition above about 50%
NS3 hel confirm: HCV NS3 helicase inhibitors, retest, confirmation, biochemical, Cy5 molecular beacon fluorescence, triplicate. shares compounds with NS3 helicase inh. NS3 helicase DNA unwinding. inhibition, % at 10.9 µM. 1,600 tested, 31% active. AID 1943, 2009;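 active means inhibition above the mean of all tested compounds plus 3 SD, cutoff set per campaign, cut at about 36% in these data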
FID counter trip: compounds displacing fluorescent DNA intercalator, artefact control for HCV NS3 helicase inhibitor project, biochemical, FID fluorescence, triplicate | 1,600 tested, 4% active | AID 1945, 2009 | inhibition, % at 7.9 µM | shares compounds with NS3 helicase inh | DNA fluorescent intercalator displacement; in the data active means inhibition above about 37%;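 further: 0% = vehicle and 100% = reference compound; higher means more displacement of ethidium bromide from the DNA hairpin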
Active calls of the source: *; / = not tested or not shown.

SMILES	MEX-5 binding	NS3 helicase inh	core dimer inh	ZTA DNA inh	EBNA-1 inhibitor	EBV gp42 inh	NS3 hel confirm	FID counter trip
Clc1ccc(C2Nc3cccc4cccc(c34)N2)cc1	-3.9	69.2*	18.1	-2.4	8.2	/	-28.4	26.4
O=C(N/N=C\C=C\c1ccc([N+](=O)[O-])o1)c1cccs1	-4.6	53.7*	/	/	/	/	2.0	12.4
COc1ccccc1C(NC(C)=O)c1cc(Cl)c2cccnc2c1O (stereo unspecified)	-1.3	40.3*	8.3	7.4	5.6	/	-8.0	-4.0
C#CCOCCOCCOCCNc1nc(N2CCN(C(=O)CCCCCCCCCCNC(=O)[C@H](CCCCN)n3cc(CCCC(=O)O)nn3)CC2)nc(N2CCN(C(=O)CCCCCCCCCCNC(=O)[C@H](CCCCN)n3cc(CCCC(=O)O)nn3)CC2)n1	-4.4	/	2.8	-3.0	5.1	/	/	/
COc1ccc(CCNC(=O)COC(=O)/C=C/c2cc(OC)c(OC)c(OC)c2)cc1OC	0.6	43.2*	-2.8	13.0	-2.8	-20.7	-14.8	-41.5
CCOC(=O)c1ccc(N2C(=O)C3CCCN3C2=S)cc1 (stereo unspecified)	/	/	/	-7.7	/	/	/	/
CC(C)NC(=O)CN1CCN(C(=O)c2ccc3oc(CCCc4ccccc4)nc3c2)CC1	5.8	0.6	12.6	-4.9	-4.7	/	/	/
CCN(CC)CC(O)c1cccn1-c1ccc(CNC(=O)NC(C)C)cc1 (stereo unspecified)	0.3	38.6*	-8.5	-15.2	-1.0	-13.2	-16.0	-0.1
CC1CCCCN1C(=O)CSc1nc(C2CC2)nc2ccccc12 (stereo unspecified)	-0.1	-2.1	8.6	5.7	2.0	/	/	/
CCCn1c(C(C)Nc2nc(-c3ccc(Cl)c([N+](=O)[O-])c3)cs2)nc2cc(Cl)c(N3CCCCC3)cc21 (stereo unspecified)	0.5	91.6*	29.8	0.3	1.0	/	-14.7	5.6
C[C@@H](CN=[N+]=[N-])CN1CC[C@H](O)CCC1=O	-2.1	37.5*	-7.7	-8.0	1.6	/	-8.2	14.8
O=C(CSc1ccc(-c2ccco2)nn1)c1cccc([N+](=O)[O-])c1	-0.2	37.9*	65.1*	-8.8	10.3	-4.6	-8.7	16.2
Cc1ccc2c(nc3s/c(=C\c4ccc(-c5ccccc5C(=O)O)o4)c(=O)n32)c1C	-10.5	43.8*	11.8	8.2	0.3	/	65.4*	50.5*
Cc1ccccc1CN1C(=O)CS/C1=N/N=C/c1ccco1	3.2	44.7*	9.6	0.1	8.5	4.0	-17.2	-17.7
Cn1cccc1Cc1nnc(SCC(=O)Nc2nc3ccccc3s2)n1CCc1ccccc1	/	52.1*	-6.3	-9.5	22.0	-10.9	5.1	-21.3
O=C(Cc1ccc(Cl)cc1)Nc1ccc(S(=O)(=O)Nc2cnc3ccccc3n2)cc1	-2.2	-33.9	12.5	17.5	-10.4	-4.8	/	/
C=CCn1c(SCC(=O)NC2CCS(=O)(=O)C2)nc2scc(C3CC3)c2c1=O (stereo unspecified)	0.5	-14.9	7.8	-37.1	-10.5	-13.1	/	/
Cc1nn(Cc2ccccc2Cl)c(Cl)c1/C=C/C(=O)OCC(=O)NC1CCS(=O)(=O)C1 (stereo unspecified)	1.0	2.7	0.4	1.0	-1.9	-12.4	/	/
COc1ccc(S(=O)(=O)NC(C)C(=O)N2CCCC2)cc1C (stereo unspecified)	0.4	-7.3	/	/	/	/	/	/
COc1ccc(-c2cc(C(=O)Nc3ccc(O)cc3)c3ccccc3n2)cc1OC	0.5	44.9*	-0.8	8.1	3.2	-1.4	-4.0	-23.8
Cc1oc2c(c(C)cc3oc(=O)c(CC(=O)N[C@@H](CC(C)C)C(=O)O)c(C)c32)c1C	2.2	47.3*	/	/	/	/	24.1	-35.0
Cn1c(CNC(=O)CCNC(=O)c2ccccc2F)cc(=O)n(C)c1=O	1.6	8.3	-3.2	-2.0	-10.1	/	/	/
O=C(O)CN1C(=O)/C(=C\c2cc(Br)ccc2OCc2ccc(Cl)cc2)SC1=S	-4.2	38.9*	/	/	/	/	67.1*	59.2*

High-throughput results deposited in PubChem BioAssay by several laboratories.
